Screening results deposited in PubChem BioAssay by several laboratories.
KCNQ1 inh = blocks the human KCNQ1 potassium channel | B-score at 10 µM | CHO-K1 KCNQ1, FluxOR thallium flux fluorescence; hits give high values | AID 2642 | P51787 | 310,000 tested, 1.3% active;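 active means compounds whose thallium flux B-score, printed positive for inhibition, exceeds three library SD while starting fluorescence stays within three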;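 further: channel opened by potassium depolarization with thallium stimulus after 20 min compound exposure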
KCNK9 inh = blocks the human KCNK9 two-pore domain potassium channel. Q9NPC2. HEK293 KCNK9, FluxOR thallium flux fluorescence; hits give low values. B-score at 10 µM. 310,000 tested, 1.2% active;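 active means ratio B-score over 3 SD below the library mean, with starting fluorescence within 5 SD of its mean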;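 further: negative B-score means less thallium flux so channel inhibition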
KCC2 mod = modulators of human KCC2 chloride dependent transport; Q9H2X9; 190,000 tested, 2.2% active; B-score of Tl+ flux slope (higher = more flux/activation; lower = inhibition) at 10 µM; KCC2 cells, thallium flux FluoZin-2 fluorescence; AID 1456;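 active means thallium flux slope and its plate-corrected score both differing from the plate sample mean at a set confidence after two filtering rounds, in either direction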;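 further: slope of fluorescence scaled to starting intensity during 10 to 20 s after thallium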
hERG rescue = hERG (human) protection from proarrhythmic block; CHO-hERG, FluxOR thallium flux, dofetilide IC70 present; activation (rescue from dofetilide block), less the hit threshold, % at 10 µM; 310,000 tested, 0.51% active; AID 1511;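 active means activation above the mean of controls blocked by dofetilide plus 5 SD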;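 further: thallium influx through hERG after potassium depolarization seen as dye fluorescence rise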
KCNK3 inh = human KCNK3 channel inhibition, primary screen; O14649; CHO-KCNK3 thallium flux, FluxOR fluorescence; hits give low values; B-score at 10 µM; 340,000 tested, 0.84% active; AID 602410;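 active means B-score under library mean minus 4 SD, starting fluorescence ratio at most library mean plus 5 SD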;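 further: more negative B-score means stronger inhibition of thallium flux through KCNK3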
KCNQ1 pot = human KCNQ1 channel potentiation or activation. P51787. CHO-K1 KCNQ1, thallium flux FluxOR fluorescence; hits give high values. B-score at 10 µM. 310,000 tested, 0.35% active;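 active means fluorescence ratio B-score, a plate-corrected score, at least three library SD, with initial intensity B-score within 5 SD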
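System: Stable KCNQ1 CHO-K1 line | Incubation: 90 min dye loading and 20 min compound exposure, both at room temperature | Measure: Ratio B score | Medium: Assay buffer for compound exposure, DMSO matched across wells | Compound dosing: Single-concentration screen | Probe or stimulus: K+/Tl+ depolarizing stimulus | Measured by: Kinetic FluxOR fluorescence, 10 s baseline plus 110 s post-stimulus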
KCNK9 block conf = confirmation of human KCNK9 potassium channel inhibitors; shares compounds with KCNK9 inh; 4,900 tested, 43% active; inhibition, % at 10 µM; HEK293 KCNK9 cells, FluxOR thallium flux fluorescence; AID 492992;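 active means thallium signal inhibited by more than 5 SD of the compound-free buffer control wells, on both duplicate plates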
Kir21 sel = mouse Kir2.1 off-target activity of KCNK9 modulators | AID 492993 | 4,900 tested, 4% active | shares compounds with KCNK9 inh | inhibition, % at 10 µM | Kir2.1 cells, FluxOR thallium flux fluorescence;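 active means thallium signal drop more than 5 SD beyond the mean of the no-compound control wells, seen in both duplicate plates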;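 further: signal is fluorescence rise after thallium addition divided by baseline fluorescence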
HEK293 Tl ctr = non-induced cell nonspecific activity of KCNK9 modulators | shares compounds with KCNK9 inh | non-induced KCNK9-HEK293, FluxOR thallium flux | inhibition, % at 10 µM | 4,900 tested, 40% active | AID 492997;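 active means thallium signal drop beyond 5 SD of the untreated control mean, on both duplicate plates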
Of the large screens only hits and unclear results are named; the others gave an inactive call (follow-up assays come after a bar, where shown). This is a sample that favours compounds with a hit; in the whole collection about 4.1% have one here.

COc1ccc(C(=O)Oc2cc(/C=N/NS(=O)(=O)c3ccccc3)ccc2OC)cc1	none
Cc1cccc(C)c1NC(=O)NC1(C(=O)NCCN2CCOCC2)CCCCC1	none
CCc1ccc(/C=C2\SC(=S)N(CCCC(=O)Nc3ccccc3C(=O)O)C2=O)cc1	none (no result: KCC2 mod) | KCNK9 block conf inactive | Kir21 sel inactive | HEK293 Tl ctr inactive
Cc1ccc(C)c(N(C(=O)CNC(=O)c2ccco2)C(C(=O)NC2CCCC2)c2ccncc2)c1 (stereo not drawn)	none (no result: KCC2 mod)
CCCCCCNC(=O)c1cccc(-c2ccc(C)c3ccccc23)n1	none | KCNK9 block conf inactive | Kir21 sel inactive | HEK293 Tl ctr inactive
CCCCC(=O)Nc1cccc(-c2nc3ncccc3o2)c1	KCNK9 inh -11 | KCNK9 block conf 34% | Kir21 sel inactive | HEK293 Tl ctr inactive
COC(=O)C1=C(C)NC(C)=C(C(=O)OC)C1C1CC=CCC1 (stereo not drawn)	none
S=C(NC1CCCCC1)N1CCOCCOCCN(C(=S)NC2CCCCC2)CCOCCOCC1	KCNK9 inh -12 | KCNK9 block conf 50% | Kir21 sel inactive | HEK293 Tl ctr 33%
N#Cc1cc(C(=O)c2ccccc2O)cn(-c2nccs2)c1=O	none
CCn1cc(Br)c(C(=O)Nc2cccc(Cl)c2)n1	KCNK9 inh -12 | KCNK9 block conf 63% | Kir21 sel inactive | HEK293 Tl ctr 33%
Cc1ccc(-n2ncc3c(=O)n(CC(=O)N4CCN(c5ccccc5)CC4)cnc32)cc1C	none
CN(Cc1ccc(F)cc1)C(=O)CNC(=O)c1cccs1	none (no result: KCNQ1 inh, KCNK9 inh, KCC2 mod, hERG rescue, KCNQ1 pot)
CCOc1ccc(Br)cc1S(=O)(=O)Nc1ccccc1N1CCOCC1	KCNK9 inh -10 (no result: KCC2 mod) | KCNK9 block conf inactive | Kir21 sel inactive | HEK293 Tl ctr inactive
O=C(NCCN1C(=O)S/C(=C\c2ccc(OC(F)F)cc2)C1=O)C1=COCCO1	none (no result: KCC2 mod) | KCNK9 block conf inactive | Kir21 sel inactive | HEK293 Tl ctr inactive
Cc1c(C(=O)NCCSCc2c(F)cccc2Cl)cnn1-c1ccc(F)cc1	none
O=[N+]([O-])c1cccc(-c2nc3ccccc3s/c2=N/O)c1	KCNK9 inh -8.8 | KCNK9 block conf 30% | Kir21 sel inactive | HEK293 Tl ctr 38%
CCn1nc(C(=O)Nc2cccc(C(F)(F)F)c2)c(Cl)c1Cl	KCNK9 inh -8.9 | KCNK9 block conf 46% | Kir21 sel inactive | HEK293 Tl ctr 28%
CC(C)/C=C/CN1CCCC(N2CCN(c3cccc(Cl)c3)CC2)C1 (stereo not drawn)	none (no result: KCC2 mod) | KCNK9 block conf inactive | Kir21 sel inactive | HEK293 Tl ctr inactive
C/C(=N/NC(=O)c1ccncc1)C1=C(O)CC(C)(C)CC1=O	none
Cc1ccc(-c2cc(C(=O)Nc3ccc(S(=O)(=O)Nc4onc(C)c4C)cc3)c3ccccc3n2)cc1	none | KCNK9 block conf inactive | Kir21 sel inactive | HEK293 Tl ctr inactive
Cc1ccc(C(=O)N2CC3(C)CN(C(=O)c4ccc(C)cc4)CC(C)(C2)C3=O)cc1	none
COCCN=c1scc(-c2ccco2)n1/N=C/c1ccc(O)c(O)c1O	none (no result: KCNQ1 inh, KCNK9 inh, hERG rescue, KCNQ1 pot)
CN(C)CCCn1c(-c2ccccc2)nc(=S)c2c1CCCC2	none
CN1CCN(C(=O)C2=C[C@H](C3CC3)C[C@H](OCc3ccc(CO)cc3)O2)CC1	none (no result: KCC2 mod)
Cc1cc(C(=O)N2CCCC(C(=O)c3ccc4ccccc4c3)C2)n(C)n1 (stereo not drawn)	none | KCNK9 block conf inactive | Kir21 sel inactive | HEK293 Tl ctr inactive
Cc1cc(Cl)cc2c(N=Nc3ccccc3C(=O)O)c(O)[nH]c12	none (no result: KCC2 mod) | KCNK9 block conf inactive | Kir21 sel inactive | HEK293 Tl ctr inactive
COc1cccc2cc(C(=O)N3CCN(c4ccc(C)cc4C)CC3)c(=O)oc12	none
C(=N\N(Cc1ccccc1)c1ccccc1)/c1ccco1	KCNK9 inh -8.1 | KCNK9 block conf inactive | Kir21 sel inactive | HEK293 Tl ctr 42%
O=S(=O)(Nc1ccccc1)c1ccc(-c2cnc(C3CC3)o2)cc1	none (no result: KCC2 mod)
Cc1ccc(Cl)cc1NS(=O)(=O)Cc1ccccc1	none (no result: KCC2 mod) | KCNK9 block conf inactive | Kir21 sel inactive | HEK293 Tl ctr inactive
CC(=O)c1c(N)[nH]c(-c2ccccc2)nc1=S	none (no result: KCC2 mod)
CSc1nnc(Cc2sc(-c3ccccc3)nc2-c2ccccc2)o1	KCNK9 inh -8.1 | KCNK9 block conf inactive | Kir21 sel inactive | HEK293 Tl ctr 25%
CC(c1ccccc1)N(CC(=O)NC1CCCCC1)S(=O)(=O)c1cccc(C(F)(F)F)c1 (stereo not drawn)	KCNK9 inh -8.2 | KCNK9 block conf 49% | Kir21 sel inactive | HEK293 Tl ctr 47%
CC(C)CN(C(=O)CN1CCOCC1)c1c(N)n(CC(C)C)c(=O)[nH]c1=O	none
CCOc1ccc(-c2cc(C(=O)NN3CCN(C)CC3)c3cc(Cl)ccc3n2)cc1	none (no result: KCNK3 inh)
O=C(N/N=C/c1ccncc1)c1ccccc1OCc1ccc(Br)cc1	KCNK9 inh -8.9 | KCNK9 block conf inactive | Kir21 sel inactive | HEK293 Tl ctr inactive
CC(C)c1nnc(NC(=O)CCC(=O)NC2CCCCC2)s1	none (no result: KCNK3 inh)
CCN(CC)S(=O)(=O)c1ccc(N2CCOCC2)c(NC(=O)CC23CC4CC(CC(Br)(C4)C2)C3)c1	none | KCNK9 block conf inactive | Kir21 sel inactive | HEK293 Tl ctr inactive
COc1ccc(CN=Cc2c(C(F)(F)F)[nH][nH]c2=O)cc1	KCNK9 inh -11 (no result: KCC2 mod) | KCNK9 block conf 27% | Kir21 sel inactive | HEK293 Tl ctr inactive
O=C(Oc1ccc2ccc(=O)oc2c1)c1ccc([N+](=O)[O-])cc1	KCNK9 inh -15 (no result: KCC2 mod) | KCNK9 block conf 39.5% | Kir21 sel inactive | HEK293 Tl ctr inactive
O=C(CN1C(=O)C2CC=CCC2C1=O)Nc1nnc(C2CC2)s1 (stereo not drawn)	none (no result: KCNQ1 inh, KCNK9 inh, KCC2 mod, hERG rescue, KCNQ1 pot)
Cc1ccc(S(=O)(=O)N(Cc2ccccc2Cl)C(=O)N2CCN(C)CC2)cc1	none (no result: KCC2 mod)
CC(=O)NC1CCCc2c1cnn2-c1ccc(C(C)(C)C)cc1 (stereo not drawn)	none (no result: KCC2 mod)
O=C(/C=C/c1ccc(-c2ccccc2[N+](=O)[O-])o1)c1ccco1	KCNK9 inh -12.4 | KCNK9 block conf 56.0% | Kir21 sel inactive | HEK293 Tl ctr 25.0%
COC(=O)c1cc2occc2n1Cc1nc(-c2cccc(Cl)c2)oc1C	KCNK9 inh -9.3 | KCNK9 block conf inactive | Kir21 sel inactive | HEK293 Tl ctr 24%
COc1ccc(F)cc1S(=O)(=O)N1CCN(Cc2ccc3c(c2)OCO3)CC1	none | KCNK9 block conf inactive | Kir21 sel inactive | HEK293 Tl ctr inactive
Clc1ccc(C(c2nnnn2C2CCCCC2)N(Cc2cccnc2)Cc2ccco2)cc1 (stereo not drawn)	KCNK9 inh -11 | KCNK9 block conf inactive | Kir21 sel inactive | HEK293 Tl ctr 45%
COc1cc(C(Nc2ccccn2)c2ccc3ccc(C)nc3c2O)cc(OC)c1O (stereo not drawn)	none
